Among the data in ChEMBL document CHEMBL1145444, “Mechanism-based thrombin inhibitors: design, synthesis, and molecular docking of a new selective 2-oxo-2H-1-benzopyran derivative” (J Med Chem, 2007) are Ratio, partition ratio kcat/ki and Activity values, retold here.

The species entered for experiment [1] is Homo sapiens. Put plainly: Selectivity for thrombin over alpha chymotrypsin. The method, boiled down:
(§1)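 Inactivation rate constant (k_i) and K_I were determined by one of two methods depending on the protease. In the progress-curve method, inhibitor competes with a chromogenic substrate. In the preincubation method, enzyme and inhibitor are incubated first and remaining activity is sampled at regular time intervals. k_i/K_I serves as the potency index, and selectivity is taken as the ratio of k_i/K_I between proteases.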

Experiment [2] deals with Prothrombin (Homo sapiens) (UniProt P00734). Put plainly: Ratio of kcat for thrombin to Ki for thrombin. In a few lines: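 Partition ratio is the ratio of product released per inactivation event, calculated as k_cat/k_i, on thrombin.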
The target is the same in experiment [3]. The experiment is described as follows: Inhibition of thrombin assessed as residual activity at 100 uM after 10 min. In a few lines: (§2)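 Isolated, purified thrombin was incubated with inhibitor for 10 min, then its proteolytic activity was measured. Screening used 100 µM inhibitor, with lower concentrations for potent compounds. Values are reported as percentage of residual enzyme activity.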

Experiment [4] has the same target. The experiment is described as follows: Ratio of Ki for thrombin to K(inactivation) for thrombin. The method, boiled down: as §1
Experiment [5] has the same target. The experiment is described as follows: Inhibition of thrombin assessed as residual activity at 2 uM after 10 min. In a few lines: as §2
Experiment [6] shares this target. The experiment is described as follows: Inhibition of thrombin assessed as residual activity at 10 uM after 10 min. The method, boiled down:
as §2

Experiment [7] is filed under the species Homo sapiens. The experiment is described as follows: Ratio of Ki for alpha chymotrypsin to K(inactivation) for alpha chymotrypsin. The method, boiled down:
as §1

For the compound `O=C(Oc1cccc(Cl)c1)c1cc2cc(CCl)ccc2oc1=O`, in the experiment listed under Homo sapiens [1], the Ratio amounted to 0.01. In addition, in experiment [2], the partition ratio kcat/ki is 2.8.

`O=C(Oc1cc(Cl)ccc1Cl)c1cc2cc(Oc3ccccc3)ccc2oc1=O`: the Activity in experiment [3] is 94%.

In the case of `O=C(OCc1cc(Cl)ccc1O)c1cc2cc(CCl)ccc2oc1=O`, in experiment [3], the Activity was found to be 101%.

With `CCOC(=O)COc1ccc(Cl)cc1COC(=O)c1cc2cc(CCl)ccc2oc1=O`, in experiment [3], the Activity stood at 95%.

In the case of `O=C(Oc1cc(Cl)ccc1Cl)c1cc2cc(CCl)ccc2oc1=O`, the Ratio in the experiment listed under Homo sapiens [1] is 0.13. In addition, the partition ratio kcat/ki in experiment [2] was 1.8.

As to `O=C(Oc1cccc(Cl)c1)c1cc2cc(Oc3ccccc3)ccc2oc1=O`, the Activity in experiment [3] came out at 90%.

Take `CCNC(=O)COc1ccc(Cl)cc1OC(=O)c1cc2cc(CCl)ccc2oc1=O`: the results for the Ratio (in experiment [4]; in the experiment filed under Homo sapiens [1]; in the experiment listed under Homo sapiens [7]) were 3460 M⁻¹ s⁻¹, 5 and 755 M⁻¹ s⁻¹, respectively. The Activity in experiment [5] was 11%; in experiment [6] it was 3%. Further, the partition ratio kcat/ki in experiment [2] amounted to 13.5.

For the compound `Nc1ccc(Cl)cc1OC(=O)c1cc2cc(CCl)ccc2oc1=O`, the Activity in experiment [3] turned out to be 60%.

Turning to `O=C(Nc1cc(Cl)ccc1Cl)c1cc2cc(CCl)ccc2oc1=O`, the Activity in experiment [3] was 91%.

On to `O=C(Nc1cc(Cl)ccc1O)c1cc2cc(CCl)ccc2oc1=O`, for which the Activity in experiment [3] is 110%.

Consider `O=C(OCc1cc(Cl)ccc1Cl)c1cc2cc(CCl)ccc2oc1=O`, for which, in experiment [3], the Activity came to 103%.
